In assay [1] the test system is Pseudomonas aeruginosa. Description: Antibacterial activity was determined against gram negative organism, Pseudomonas aeruginosa (UI-18). The class given is functional. An outline of the steps: (§1)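 MIC by standard microtitration against a panel of 10 representative Gram-negative and Gram-positive organisms; values reported in µg/mL.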
Assay [2] relates to Bacteria. As to the kind of experiment: Antibacterial activity was determined against gram negative organism, Providencia rettgeri. (M1771). In kind it is functional. The gist of the method: as §1
Assay [3] addresses DNA gyrase (Escherichia coli) (UniProt P0AES6+P0AES4).
For assay [4], the system named is Staphylococcus aureus. Description: Antibacterial activity was determined against gram positive organism, Staphylococcus aureus (UC76). The class given is functional. An outline of the steps: as §1
The nature of assay [5]: MIC ratio measured as the mean MICs of gram-negative bacteria. The class given is functional. An outline of the steps: (§2)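 Geometric mean of the MICs (µg/mL) over the Gram-negative or the Gram-positive strains of the 10-organism microtitration panel, calculated separately for each class.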
Assay [6] deals with Enterococcus faecalis. As to the kind of experiment: Antibacterial activity was determined against gram positive organism, Streptococcus faecalis (MGH-2). In kind it is functional. The gist of the method: as §1
For assay [7], the system named is Enterobacter cloacae. Description: Antibacterial activity against gram negative organism, […] (MA2646). The class given is functional.
Assay [8] has as its system Staphylococcus aureus. As to the kind of experiment: Antibacterial activity was determined against gram positive organism, Staphylococcus aureus (H228). The class given is functional. The gist of the method:
as §1

Assay [9] concerns Klebsiella pneumoniae. Description: Antibacterial activity was determined against gram negative organism, K. pneumoniae (MGH-2). In kind it is functional. The gist of the method:
as §1

Assay [10] in a line: MIC ratio measured as the mean MICs of gram-positive bacteria. The class given is functional. The gist of the method: as §2
Assay [11] deals with Escherichia coli. Description: Antibacterial activity was determined against gram negative organism, E. coli(vogel). In kind it is functional. The gist of the method: as §1
Assay [12] concerns Streptococcus pyogenes. As to the kind of experiment: Antibacterial activity was determined against gram positive organism, Streptococcus pyogenes (C203). In kind it is functional. An outline of the steps: as §1
Assay [13] relates to Streptococcus pneumoniae. Description: Antibacterial activity was determined against gram positive organism, Streptococcus pneumoniae (SV-1). The class given is functional. An outline of the steps: as §1

This note sets out measurements from ChEMBL document CHEMBL1125920, “Synthesis and biological activity of 5-alkyl-1,7,8-trisubstituted-6-fluoroquinoline-3-carboxylic acids” (1991).

Usually MIC stands for the lowest concentration that inhibits growth of the organism.

Each structure is given as a SMILES string. Values after ≈ are worked out from the molar mass of the structure shown.

In the case of `CCn1cc(C(=O)O)c(=O)c2c(C)c(F)c(N3CCC(N)C3)cc21` (centres undefined), the MIC in assay [1] is 3.1 µg/mL (≈ 9.3 µM); in [2], 1.6 µg/mL (≈ 4.8 µM); in assay [4] it was 0.4 µg/mL (≈ 1.2 µM); in [6], 1.6 µg/mL (≈ 4.8 µM); in assay [7], 0.2 µg/mL (≈ 0.6 µM); in assay [8] it was 1.6 µg/mL (≈ 4.8 µM). Moreover, the MIC in assay [9] came to 0.8 µg/mL (≈ 2.4 µM); in assay [11], 0.2 µg/mL (≈ 0.6 µM); in assay [12], 3.1 µg/mL (≈ 9.3 µM); in [13] it was 1.6 µg/mL (≈ 4.8 µM). In addition, in [3], the DNA cleavage came out at 6.3 µg/mL. Besides, the Ratio in assay [5] stood at 0.69; in assay [10] it was 1.38.
Turning to `Cc1c(F)c(N2CCNC(C)C2)cc2c1c(=O)c(C(=O)O)cn2-c1ccc(F)cc1F` (centres undefined), the MIC is 1.6 µg/mL (≈ 3.71 µM) in assay [1]; 0.8 µg/mL (≈ 1.85 µM) in assay [2]; 0.025 µg/mL (≈ 0.0579 µM) in [4]; 0.4 µg/mL (≈ 0.927 µM) in assay [6]; 0.2 µg/mL (≈ 0.464 µM) in [7]; 0.1 µg/mL (≈ 0.232 µM) in assay [8]. Moreover, the MIC in assay [9] came out at 0.4 µg/mL (≈ 0.927 µM); in [11], 0.1 µg/mL (≈ 0.232 µM); in assay [12], 0.1 µg/mL (≈ 0.232 µM); in [13], 0.05 µg/mL (≈ 0.116 µM). Moreover, the DNA cleavage in assay [3] stood at 1.75 µg/mL. The Ratio in assay [5] is 0.4; in assay [10] it was 0.087.
Take `CCNCC1CCN(c2cc3c(c(C)c2F)c(=O)c(C(=O)O)cn3CC)C1` (centres undefined): the MIC in assay [1] turned out to be 25 µg/mL (≈ 66.6 µM); in assay [2], 12.5 µg/mL (≈ 33.3 µM); in [4] it was 0.4 µg/mL (≈ 1.07 µM); in [6] it was 1.6 µg/mL (≈ 4.26 µM); in assay [7], 3.1 µg/mL (≈ 8.26 µM); in assay [8], 1.6 µg/mL (≈ 4.26 µM). Moreover, the MIC in assay [9] came out at 6.3 µg/mL (≈ 16.8 µM); in [11], 1.6 µg/mL (≈ 4.26 µM); in [12] it was 1.6 µg/mL (≈ 4.26 µM); in [13], 0.8 µg/mL (≈ 2.13 µM). In assay [3], this molecule gave a DNA cleavage of 3 µg/mL. Also, the Ratio worked out at 6.28 in [5] and 1.06 in assay [10].
Take `CCn1cc(C(=O)O)c(=O)c2cc(F)c(N3CCC(N)C3)c(F)c21` (centres undefined): the MIC in [1] came to 0.4 µg/mL (≈ 1.19 µM); in assay [2], 0.2 µg/mL (≈ 0.593 µM); in assay [4] it was 0.1 µg/mL (≈ 0.296 µM); in assay [6], 0.4 µg/mL (≈ 1.19 µM); in assay [7], 0.1 µg/mL (≈ 0.296 µM); in assay [8] it was 0.4 µg/mL (≈ 1.19 µM). Moreover, the MIC in assay [9] was 0.2 µg/mL (≈ 0.593 µM); in [11], 0.1 µg/mL (≈ 0.296 µM); in [12], 0.2 µg/mL (≈ 0.593 µM); in assay [13], 0.4 µg/mL (≈ 1.19 µM). In addition, the DNA cleavage in assay [3] is 2.5 µg/mL. The Ratio came out at 0.17 in assay [5] and 0.27 in assay [10].
In the case of `Cc1c(F)c(N2CCC(C)(CN)C2)c(F)c2c1c(=O)c(C(=O)O)cn2C1CC1` (centres undefined), the MIC in assay [1] stood at 0.8 µg/mL (≈ 2.04 µM); in assay [2], 0.2 µg/mL (≈ 0.511 µM); in assay [4] it was 0.003 µg/mL (≈ 0.00766 µM); in assay [6], 0.025 µg/mL (≈ 0.0639 µM); in assay [7] it was 0.05 µg/mL (≈ 0.128 µM); in assay [8], 0.006 µg/mL (≈ 0.0153 µM). For the same molecule, the MIC worked out at 0.1 µg/mL (≈ 0.255 µM) in assay [9], 0.05 µg/mL (≈ 0.128 µM) in [11], 0.003 µg/mL (≈ 0.00766 µM) in assay [12] and 0.003 µg/mL (≈ 0.00766 µM) in assay [13]. This molecule also had a DNA cleavage in assay [3] of 3.75 µg/mL. The Ratio stood at 0.13 in [5] and 0.0053 in assay [10].
With `CCn1cc(C(=O)O)c(=O)c2c(C)c(F)c(N3CCNCC3)c(F)c21`, the MIC in [1] worked out at 1.6 µg/mL (≈ 4.55 µM); in assay [2] it was 0.4 µg/mL (≈ 1.14 µM); in assay [4] it was 0.2 µg/mL (≈ 0.569 µM); in assay [6] it was 3.1 µg/mL (≈ 8.82 µM); in assay [7], 0.05 µg/mL (≈ 0.142 µM); in assay [8], 0.8 µg/mL (≈ 2.28 µM). The minimal inhibitory concentration (MIC) amounted to 0.2 µg/mL (≈ 0.569 µM) in assay [9], 0.05 µg/mL (≈ 0.142 µM) in assay [11], 12.5 µg/mL (≈ 35.6 µM) in assay [12] and 6.3 µg/mL (≈ 17.9 µM) in assay [13]. The same molecule came in with a DNA cleavage in assay [3] of 7.5 µg/mL. The Ratio was 0.2 in assay [5] and 2.08 in [10].
Take `O=C(O)c1cn(C2CC2)c2c(Cl)c(N3CCNCC3)c(F)cc2c1=O`: the MIC in [1] turned out to be 0.4 µg/mL (≈ 1.09 µM); in assay [2], 0.1 µg/mL (≈ 0.273 µM); in assay [4], 0.05 µg/mL (≈ 0.137 µM); in [6] it was 0.4 µg/mL (≈ 1.09 µM); in assay [7] it was 0.025 µg/mL (≈ 0.0683 µM); in [8] it was 0.1 µg/mL (≈ 0.273 µM). Also, the MIC in assay [9] was determined as 0.05 µg/mL (≈ 0.137 µM); in assay [11], 0.025 µg/mL (≈ 0.0683 µM); in assay [12], 0.2 µg/mL (≈ 0.547 µM); in assay [13], 0.1 µg/mL (≈ 0.273 µM). In addition, the DNA cleavage in assay [3] stood at 0.5 µg/mL. Further, the Ratio in assay [5] was 0.066; in assay [10], 0.13.
`CCn1cc(C(=O)O)c(=O)c2cc(F)c(N3CCC(N)C3)cc21` (centres undefined): the MIC in assay [1] stood at 0.8 µg/mL (≈ 2.51 µM); in [2] it was 0.2 µg/mL (≈ 0.626 µM); in assay [4], 0.1 µg/mL (≈ 0.313 µM); in assay [6], 0.8 µg/mL (≈ 2.51 µM); in assay [7] it was 0.1 µg/mL (≈ 0.313 µM); in [8], 0.8 µg/mL (≈ 2.51 µM). In addition, the MIC in assay [9] worked out at 0.2 µg/mL (≈ 0.626 µM); in assay [11], 0.1 µg/mL (≈ 0.313 µM); in assay [12], 0.4 µg/mL (≈ 1.25 µM); in assay [13], 0.4 µg/mL (≈ 1.25 µM). In assay [3], this molecule yielded a DNA cleavage of 2.5 µg/mL. Moreover, the Ratio in assay [5] stood at 0.2; in assay [10] it was 0.4.
